PMC9014391 (Heliyon, 2022)

Columns and labels:
HCT-116^G13D = experiment: SRB assay; type: cell-based; conditions: Homo sapiens, 48 h
In short: (§1)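 Sulforhodamine B assay. Cells were plated at 5000–10,000/well according to doubling time, then after 24 h exposed to a 7-point, 2-fold dilution series for 48 h at 37 °C, with paclitaxel as positive control. Cells were TCA-fixed 1 h at 4 °C and stained with 0.4% SRB, with unbound dye removed by 1% acetic acid. Bound dye was dissolved in 10 mM Tris pH 10.4 and read at 540 nm. IC50 was obtained by curve fitting; quadruplicates.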

SW-620^G12V = experiment: SRB assay; type: cell-based; conditions: Homo sapiens, 48 h
In short: as §1

[1] = test system: HCT-116^G13D parental derived colonospheres; experiment: 3D colonospheres chemotherapy treatment; type: cell-based, Human; conditions: 5-FU 14.7 μM, PMBA 1.7 μM, after ten days of growth
In short: (§2)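 Colonospheres grown from single-cell suspensions at low density in serum-free DMEM/F12 with FGF (10 ng/mL), EGF (20 ng/mL) and B27. Medium was refreshed every 3–4 days, and spheres were passaged by syringe dissociation. After ten days of growth, parental- or CSC-derived colonospheres were exposed to 5-FU (14.7/78 μM) and/or test compound (1.7/2.2 μM). Response was judged by metabolically active cells and sphere dissociation, with phase-contrast imaging.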

[2] = test system: HCT-116^G13D-CSCs derived colonospheres; experiment: 3D colonospheres chemotherapy treatment; type: cell-based, Human; conditions: 5-FU 14.7 μM, even with prolonged exposure
In short: as §2

[3] = test system: SW-620^G12V-CSC derived colonospheres; experiment: 3D colonospheres chemotherapy treatment; type: cell-based, Human; conditions: 5-FU 78 μM, even with prolonged exposure
In short: as §2

ABCB1 = experiment: qRT-PCR after chemotherapy treatment; type: cell-based, Human; conditions: HCT-116^G13D- and SW-620^G12V–CSCs, 48 h; printed '∼4 and 2-fold' for 'ABCB1 and ABCC1'
ABCC1 = experiment: qRT-PCR after chemotherapy treatment; type: cell-based, Human; conditions: HCT-116^G13D- and SW-620^G12V–CSCs, 48 h; printed '∼4 and 2-fold' for 'ABCB1 and ABCC1'
[4] = test system: ALDH1A1, ALDH1A3 and ALDH3A1; experiment: qRT-PCR after chemotherapy treatment; type: cell-based, Human; conditions: HCT-116^G13D and SW-620^G12V, 48 h
In short: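 Parental monolayers and 10-day colonospheres were treated 48 h with 5-FU (14.7/78 μM), test compound (1.7/2.2 μM) or both, with 0.2% DMSO (final) as control. RNA was extracted with Tri-reagent and DNase-treated, then reverse-transcribed. SYBR green qPCR ran 95 °C 2 min, then 40 cycles of 95 °C 5 s/60 °C 5 s, with a final 72 °C 5 min. Expression was normalised to GAPDH.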

[5] = type: in vivo, Balb/c mice
In short: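 Male or unspecified Balb/c mice (20–22 g), fasted overnight, four groups of five. Single oral doses were given in 0.5% DMSO/10% Solutol/water at 10 mL/kg: test compound 20 mg/kg and 5-FU 40 mg/kg, alone or combined. Retro-orbital blood was taken at 0–10 h into EDTA by sparse sampling, two samples per group. Plasma (50 μL) was protein-precipitated with methanol, centrifuged, and the organic layer analysed.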

advanced CRC = conditions: background statement, ref not given; cited from earlier work
[6] = Balb/c, mouse, plasma, po, 40 mg

IC50 (HCT-116^G13D): 14.8 µM
IC50 (SW-620^G12V): 78.3 µM
Vd ([5]; 5-FU alone, oral 40 mg): 56.32 L/kg
AUC(0-inf) [5, 6]: 1140 ng·h/mL
AUC(0-t) [5, 6]: 1110 ng·h/mL
Cmax [5, 6]: 2450 ng/mL
half-life [5, 6]: 1.1 h
SMILES: O=c1[nH]cc(F)c(=O)[nH]1 [5-FU, 5-Fluorouracil]
response of colonospheres to treatment [1]: sensitive
response of colonospheres to treatment [2]: resistant
response of colonospheres to treatment [3]: resistant
ABCB1 expression, fold down regulated (ABCB1): did not alter the expression
ABCC1 expression, fold down regulated (ABCC1): did not alter the expression
ALDH1A1, ALDH1A3 and ALDH3A1 expression [4]: did not alter the expression
curative accountability (advanced CRC): 10–15%
